Assay outcomes deposited in PubChem BioAssay by several laboratories.
Rows were chosen to be rich in hits. Some 2.8% of all compounds tested hit in one or more screens of this group.
HTR2A ag: mouse HTR2A agonism via beta-arrestin recruitment. P35363. CHO-K1 mHTR2A beta-arrestin complementation, luminescence; percent of 30 µM serotonin response. activation, % at 7.6 µM. hit rate 0.66% among 360,000;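 active = activation above a run cutoff, the mean activation of all tested compounds plus 3 SD, cut at about 14% in these data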
Target sequence (P35363 whole entry, looked up): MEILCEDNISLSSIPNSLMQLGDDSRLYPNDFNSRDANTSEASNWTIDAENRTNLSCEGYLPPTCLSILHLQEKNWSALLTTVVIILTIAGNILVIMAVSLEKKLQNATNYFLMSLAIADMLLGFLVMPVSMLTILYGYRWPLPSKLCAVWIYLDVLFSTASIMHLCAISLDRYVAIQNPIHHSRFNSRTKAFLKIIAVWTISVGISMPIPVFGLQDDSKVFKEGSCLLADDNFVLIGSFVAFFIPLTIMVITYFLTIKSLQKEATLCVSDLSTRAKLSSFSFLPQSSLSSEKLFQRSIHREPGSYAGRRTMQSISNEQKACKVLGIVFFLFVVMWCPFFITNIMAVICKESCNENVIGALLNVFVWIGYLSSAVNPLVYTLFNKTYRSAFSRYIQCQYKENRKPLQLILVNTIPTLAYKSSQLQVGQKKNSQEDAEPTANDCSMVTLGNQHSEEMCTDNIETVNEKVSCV
MC4R ag barr: agonists of human melanocortin 4 receptor (MC4R) beta-arrestin. P32245. U2OS MC4R beta-arrestin complementation, luminescence; percent of melanotan II response, DMSO zero. activation, % at 8.9 µM. hit rate 0.98% among 360,000. AID 540308;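 active = activation above a per-plate cutoff, the mean activation of sample wells on that plate plus 3 SD, cut at about 8% in these data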
MC4R antagonist: antagonists of human melanocortin 4 receptor (MC4R) | MC4R-expressing cells, MTII-stimulated cAMP, LANCE TR-FRET | P32245 | hit rate 0.48% among 360,000 | AID 540295 | inhibition, % at 6.5 µM;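 active = inhibition above its plate's cutoff, the mean of tested wells on that plate plus 3 SD, cut at about 29% in these data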
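System: U2OS cells stably expressing human melanocortin 4 receptor (MC4R). Reagent: Melanotan II challenge after compound preincubation. Doses: 6.5 µM. Times: 30-min compound, 1-h challenge, 1-h detection, room temperature. Measured by: TR-FRET with Eu-cAMP and labeled anti-cAMP, 671 nm. Replicates: singlicate.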
EBI2 block: blocks human EBI2 receptor beta-arrestin signaling; EBI2 beta-arrestin recruitment, luminescence, 7a,25-OHC stimulated; inhibition, % at 5 µM; hit rate 0.81% among 360,000; in the data active = inhibition above about 38%;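 note: enzyme fragment complementation signal reports receptor beta-arrestin coupling in cells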
cAMP nonselect: nonselective cAMP signaling inhibitor, MC4R antagonist counter-screen; inhibition, % at 6.5 µM; AID 602193; shares compounds with MC4R antagonist; parental U2OS, forskolin cAMP, LANCE TR-FRET; hit rate 26% among 1,600;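 active = mean inhibition over triplicates above the low-control well mean plus 3 SD, set per campaign, cut at about 13% in these data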;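 note: signal is single emission at 671 nm which falls as cellular cAMP rises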
MC4R cAMP antag: human MC4R cAMP antagonism confirmation; shares compounds with MC4R antagonist; MC4R-expressing cells, MTII-stimulated cAMP, TR-FRET; inhibition, % at 6.5 µM; hit rate 27% among 1,600; AID 602195; in the data active = inhibition above about 29%
Large screens that a line does not name were inactive (follow-up assays come after a bar, where shown); ! = not active in a repeat.

CCc1nc2c(OCCn3cccc3)cccn2c1N(C)C(=O)c1ccc(C)cc1	none
COc1cccc(C(=O)Nc2sc(C(C)C)cc2C(N)=O)c1OC	MC4R antagonist 30 | cAMP nonselect inactive | MC4R cAMP antag inactive
COC(=O)C(CC(C)C)NC(=O)/C=C/c1ccc(Cl)cc1 (stereo not given)	MC4R antagonist 35 | cAMP nonselect inactive | MC4R cAMP antag inactive
COc1ccc(NC(=O)CCC(=O)NCCO)cc1	MC4R antagonist 37.2 | cAMP nonselect inactive | MC4R cAMP antag inactive
O=C(Nc1cccc([N+](=O)[O-])c1)c1ccc2c(c1)C(=O)N(c1ccccn1)C2=O	MC4R antagonist 35.0 | cAMP nonselect inactive | MC4R cAMP antag inactive
COc1ccc(-c2cc3nc4ccccc4n3c(N)c2C#N)cc1	none
CSCCC(NC(=O)c1ccccc1Cl)C(=O)Nc1ccc(C)c(S(=O)(=O)N2CCOCC2)c1 (stereo not given)	MC4R antagonist 29.2 | cAMP nonselect inactive | MC4R cAMP antag inactive
CCOC(=O)N1CCN(C(=O)C[C@@H]2C[C@@]3(C(=O)OCC)CCCC=C3N(Cc3ccco3)C2=O)CC1	none (no result: MC4R ag barr, MC4R antagonist)
Cn1c(=O)c2cc(NC(=O)NCCc3cccs3)ccc2n1C/C=C/c1ccccc1	none
COC(=O)c1c(NC(=O)/C=C/C(=O)O)sc(C)c1-c1ccc(C(C)C)cc1	MC4R antagonist 32.7 | cAMP nonselect inactive | MC4R cAMP antag inactive
COc1ccc(C(C)C)cc1S(=O)(=O)Nc1cccnc1	none
O=C1c2ccc([N+](=O)[O-])cc2S(=O)(=O)N1Cc1ccccc1	MC4R antagonist 32.7 | cAMP nonselect 28.3 | MC4R cAMP antag 50.3
Cc1c(NC(=S)N/C(=N/S(=O)(=O)c2ccccc2)c2ccccc2)c(=O)n(-c2ccccc2)n1C	MC4R antagonist 30 | cAMP nonselect inactive | MC4R cAMP antag inactive
CCn1nc(C)cc1-c1nnc(Sc2ncc([N+](=O)[O-])s2)n1C	MC4R antagonist 45.7 | cAMP nonselect 28.0 | MC4R cAMP antag 57.5
O=C(CCN1CCCC1Cc1ccccc1)c1ccc2c(c1)OCCO2 (stereo not given)	MC4R antagonist 36 | cAMP nonselect 16 | MC4R cAMP antag 35
CC1=CN2C(c3cccc([N+](=O)[O-])c3)=NON(c3ccc(C)cn3)C2C=C1 (stereo not given)	none (no result: MC4R ag barr, MC4R antagonist)
O=C(CN(Cc1ccco1)Cc1ccco1)Nc1cc(S(=O)(=O)N2CCCCC2)ccc1Cl	MC4R antagonist 29.1 | cAMP nonselect inactive | MC4R cAMP antag inactive
O=[N+]([O-])c1cc(S(=O)(=O)Oc2ccccc2)ccc1Cl	MC4R antagonist 30 | cAMP nonselect 35 | MC4R cAMP antag inactive
CCNC(=O)C1(C)CCN(C(=O)c2cccc(C#N)c2)C1 (stereo not given)	none
CCOC(=O)c1cccnc1SCC(=O)NC(C)CC (stereo not given)	none
O=S(=O)(Nc1ccc(-n2cnnn2)cc1)c1cccc(Cl)c1	none
Cn1c(SCC(=O)Nc2cccc(F)c2)nnc1-c1cc2ccccc2o1	MC4R antagonist 31 | cAMP nonselect inactive | MC4R cAMP antag inactive
O=C(Nc1cccc(C(F)(F)F)c1)c1csc(-c2ccncc2)n1	none
COc1ccc2sc(-c3ccc(N(C)C)cc3)c(C#Cc3cncn3C)c2c1	MC4R antagonist 38.2 | cAMP nonselect inactive | MC4R cAMP antag 36.6
c1coc(-c2nc3c([nH]2)CCc2nonc2-3)c1	none
O=C(c1ccc([N+](=O)[O-])cc1)N(Cc1ccc(Cl)cc1Cl)N1C(=O)CCCC1=O	none
O=C(CSc1n[nH]c(-c2ccccc2O)n1)N1CCOCC1	MC4R antagonist 30.2 | cAMP nonselect inactive | MC4R cAMP antag inactive
Cn1nc([N+](=O)[O-])nc1Sc1cccc2cccnc12	MC4R antagonist 30 | cAMP nonselect inactive | MC4R cAMP antag inactive
COc1ccc(/C=C/C(=O)c2ccc([N+](=O)[O-])o2)cc1	MC4R antagonist 30 | cAMP nonselect inactive | MC4R cAMP antag inactive
CCN(CC)CCCNC(=O)CCC(=O)Nc1ccc2nc(N3CCCCC3)cc(C)c2c1	none
O=C(Nc1nnc(-c2ccccc2)s1)c1ccccc1O	MC4R antagonist 31 | cAMP nonselect inactive | MC4R cAMP antag inactive
COc1ccc(-c2cc(C(=O)Nc3cc(OC)cc(C(=O)Nc4cccc(C(F)(F)F)c4)c3)[nH]n2)cc1	MC4R antagonist 31! | cAMP nonselect inactive | MC4R cAMP antag inactive
